Sampled rows, rich in hits. Any-hit rate of the full collection: about 2%.
eIF4H inh: inhibitors of RNA binding by human eIF4H; 0.94% of 290,000 active; eIF4H fluorescence polarization binding assay; AID 2012; inhibition, % at 35 µM;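 further: calls also rest on retests at 20 µM and on dose response follow-up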
DNA FID counter-1: fluorescent intercalator displacement, NS3 helicase counter-screen; inhibition, % at 7.9 µM; AID 1845; DNA fluorescent intercalator displacement, fluorescence; 0.17% of 290,000 active; in the data active means inhibition above about 37%;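 further: higher means more ethidium bromide displaced from hairpin DNA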
NS3 helicase inh: blocks Hepatitis C virus NS3 helicase unwinding. inhibition, % at 10.9 µM. NS3 helicase DNA unwinding, Cy5 molecular beacon fluorescence. 0.56% of 290,000 active;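 active means inhibition above the mean of all tested compounds plus 3 SD, set per campaign, cut at about 35% in these data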
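test system = hepatitis C virus NS3 helicase domain fragment enzyme | reagent = annealed dual-labelled DNA beacon duplex, ATP-started | times = 1 h at 25 °C | detection = Cy5 fluorescence, 0 and 60 min reads | read-out basis = percent inhibition from t60/t0 fluorescence ratio | control set = DMSO and thioflavine S | replication = one well per compound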
PABP polyA inh: PABP-poly(A) binding inhibition | inhibition, % at 35 µM | 1% of 290,000 active | P11940 | PABP-poly(A) RNA binding, fluorescence polarization;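 further: calls also rest on retests at 20 µM and on dose response follow-up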
Target sequence (P11940 whole entry, looked up): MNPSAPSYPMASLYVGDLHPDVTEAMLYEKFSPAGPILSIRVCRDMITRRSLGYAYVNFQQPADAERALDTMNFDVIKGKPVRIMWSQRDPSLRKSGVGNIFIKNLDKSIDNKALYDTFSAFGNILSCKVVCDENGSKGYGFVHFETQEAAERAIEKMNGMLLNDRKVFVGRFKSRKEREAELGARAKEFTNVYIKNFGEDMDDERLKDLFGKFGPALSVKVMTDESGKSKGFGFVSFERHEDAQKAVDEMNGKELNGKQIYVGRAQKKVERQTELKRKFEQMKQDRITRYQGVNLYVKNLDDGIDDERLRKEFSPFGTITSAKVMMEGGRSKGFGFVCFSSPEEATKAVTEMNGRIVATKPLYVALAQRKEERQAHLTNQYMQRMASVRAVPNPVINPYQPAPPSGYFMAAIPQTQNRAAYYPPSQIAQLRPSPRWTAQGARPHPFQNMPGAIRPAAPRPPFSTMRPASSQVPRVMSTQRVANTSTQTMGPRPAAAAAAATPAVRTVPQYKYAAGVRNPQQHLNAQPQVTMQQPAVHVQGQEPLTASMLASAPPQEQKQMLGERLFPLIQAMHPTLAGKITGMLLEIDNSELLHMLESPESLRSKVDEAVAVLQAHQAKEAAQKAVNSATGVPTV
core dimer inh: HCV core protein dimerization inhibition | TR-FRET GST/Flag-core106 dimerization, 1536-well | inhibition, % at 5 µM | 0.33% of 300,000 active | AID 1899;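 active means inhibition above the mean of all tested compounds plus 3 SD, set per screening campaign, cut at about 45% in these data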
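assay system = GST-tagged and Flag-tagged HCV core protein residues 1-106 | controls = unlabelled core106 and no-GST-core106 wells | incubation = compound-protein-antibody incubation 4 h at 22.5 °C | probe or stimulus = Eu donor and XL665 acceptor anti-tag antibodies | read-out = % inhibition based on acceptor/donor emission ratio | signal = TR-FRET 671 and 617 nm emission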
MLLE-PAM2 inh: inhibitors of microRNA-mediated deadenylation, human PABP1 MLLE binding. AID 588489. P11940. inhibition, % at 20 µM. GST-MLLE / FITC-PAM2 fluorescence polarization. 0.36% of 360,000 active; in the data active means inhibition above about 35%, passing the limit was not always enough
NS3 helicase cf: confirmation of Hepatitis C virus NS3 helicase inhibitors. NS3 helicase DNA unwinding, Cy5 molecular beacon fluorescence. 31% of 1,600 active. shares compounds with NS3 helicase inh. inhibition, % at 10.9 µM;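 active means inhibition above the mean of all tested compounds plus 3 SD, cutoff set per campaign, cut at about 36% in these data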
DNA FID counter-2: counter-screen for HCV NS3 helicase inhibitors: DNA intercalator displacement. shares compounds with NS3 helicase inh. DNA fluorescent intercalator displacement, fluorescence. inhibition, % at 7.9 µM. 4% of 1,600 active. AID 1945; in the data active means inhibition above about 37%;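 further: higher means more displacement of ethidium bromide from the DNA hairpin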
FID counter DR: counter-screen for HCV NS3 helicase inhibitors: DNA intercalator displacement dose response | 120 tested, under 10 active | fluorescent intercalator displacement from DNA, fluorescence | shares compounds with NS3 helicase inh | IC50, µM
Large screens that a line does not name were inactive (follow-up assays come after a bar, where shown). Unless noted, how the calls were made is not given here.

CC1(C)C(=O)Nc2ccccc2N1C(=O)Cn1ncc(Cl)c(Cl)c1=O	NS3 helicase inh 47.3 | NS3 helicase cf inactive | DNA FID counter-2 inactive
O=C(NC(Cc1ccccc1)C(=O)N1CCN(c2ccccn2)CC1)c1ccco1 (centres undefined)	NS3 helicase inh 48.6 | NS3 helicase cf inactive | DNA FID counter-2 inactive
O=C1OC(c2ccc(F)cc2)=C/C1=C\c1ccc([N+](=O)[O-])o1	eIF4H inh inconclusive, NS3 helicase inh 44.5 (no result: MLLE-PAM2 inh) | NS3 helicase cf 42.2 | DNA FID counter-2 inactive
CCC(c1c(C)n(C)n(-c2ccccc2)c1=O)c1c(C)n(C)n(-c2ccccc2)c1=O	NS3 helicase inh 38.6 | NS3 helicase cf inactive | DNA FID counter-2 inactive
C[C@@H](CSc1ccccc1)CN1CC[C@H](O)CCC1=O	NS3 helicase inh 44.2 | NS3 helicase cf inactive | DNA FID counter-2 inactive
COc1ccccc1NC(=O)C1Cc2ccccc2CN1C(=O)c1ccco1 (centres undefined)	none
COCCn1c(-c2ccc(OC)cc2)cnc1SCC(=O)Nc1cccc2ccccc12	NS3 helicase inh 47 | NS3 helicase cf inactive | DNA FID counter-2 inactive
CN=c1scc(-c2ccc([N+](=O)[O-])cc2)n1/N=C/c1ccco1	none
CC1=NN(c2ccccc2)C(=O)/C1=C/C=C/C=C/N(C)C	eIF4H inh inconclusive, NS3 helicase inh 39 | NS3 helicase cf inactive | DNA FID counter-2 inactive
COc1ccccc1CN1CCNC(=O)C1CC(=O)N(C)C1CCOCC1 (centres undefined)	none (no result: eIF4H inh, DNA FID counter-1, NS3 helicase inh, PABP polyA inh, core dimer inh)
O=C(O)CCCCCCCCCCCc1ccccc1	NS3 helicase inh 38.1 | NS3 helicase cf 70.2 | DNA FID counter-2 inactive
c1coc(-c2nc(-c3ccco3)c(-c3ccco3)nc2-c2ccco2)c1	eIF4H inh 85, NS3 helicase inh 116, PABP polyA inh 94, core dimer inh 73 | NS3 helicase cf 93 | DNA FID counter-2 38
Cc1ccc(-c2cc(-c3ccc(Cl)cc3)c(C#N)c(N)n2)o1	none
CCN(CC)CCCNc1nc2ccccc2c2nc(-c3ccncc3)nn12	none
CC1(C(=O)NS(=O)(=O)c2cccc(Cl)c2)CCN1C(=O)C/C=C/c1ccccc1 (centres undefined)	none (no result: eIF4H inh, DNA FID counter-1, NS3 helicase inh, PABP polyA inh, core dimer inh)
COCCCN1C(=O)C(=O)/C(=C(/O)c2ccc(S(=O)(=O)N3CCCCC3)cc2)C1c1ccc(F)cc1 (centres undefined)	NS3 helicase inh 44.0 | NS3 helicase cf inactive | DNA FID counter-2 inactive
CCN1CCc2nc3ccccc3c(C(=O)Nc3ccc(F)cc3)c2C1	none
CC(CN1C(C)CCCC1C)OC(=O)c1ccccc1F (centres undefined)	none
COCCCN(C(=O)C1=COCCO1)c1c(N)n(Cc2ccccc2)c(=O)[nH]c1=O	none (no result: eIF4H inh, DNA FID counter-1, NS3 helicase inh, PABP polyA inh, core dimer inh)
C/C=C(/C)C(=O)Nc1cccc(C2=NOC3(C2)C[C@@H](C(N)=O)N(C(=O)CC(c2ccccc2)c2ccccc2)C3)c1 (some centres undefined)	none (no result: DNA FID counter-1, NS3 helicase inh)
O=C(CCCSc1ccccc1)Nc1nc(-c2ccco2)c(-c2ccco2)s1	eIF4H inh 96.2, NS3 helicase inh 91.8 | NS3 helicase cf 68.9 | DNA FID counter-2 inactive | FID counter DR inactive
CCOc1ccc(N2C(=O)C3Sc4[nH]c(=O)sc4C(/C=C/c4ccccc4)C3C2=O)cc1 (centres undefined)	eIF4H inh inconclusive, NS3 helicase inh 37 | NS3 helicase cf 62 | DNA FID counter-2 inactive | FID counter DR inactive
Cc1cc(NC(=O)C2CC(=O)N(c3ccccc3C)C2)no1 (centres undefined)	NS3 helicase inh 36.0 | NS3 helicase cf inactive | DNA FID counter-2 inactive
N#CC1=C(N)C2=CCCC[C@H]2[C@H](c2ccc(Br)cc2)C1(C#N)C#N	none
Cc1cccc(NC(=O)N2CCC(NC(=O)C3CCCCC3)CC2)c1	none
COc1ccc(-n2c(Cc3cccn3C)nnc2SCC(=O)Nc2ccc3c(c2)OCO3)cc1	NS3 helicase inh 45.3 | NS3 helicase cf inactive | DNA FID counter-2 inactive
CCCC[C@@H](CNC)NC[C@H](NCCCCC1CCCCC1)C(C)C	none
CC(=O)Nc1ccc(NC(=O)COC(=O)c2c3c(nc4ccccc24)CCN(Cc2ccccc2)C3)cc1	none
O=c1nc(/C=C/c2cccn2-c2ccc([N+](=O)[O-])cc2)cc(C(F)(F)F)[nH]1	eIF4H inh 59.6, NS3 helicase inh 63.6, PABP polyA inh active, core dimer inh 61.0 | NS3 helicase cf inactive | DNA FID counter-2 inactive
O=C1C(=O)N(Cc2ccco2)C(c2cccs2)/C1=C(\O)c1cccc([N+](=O)[O-])c1 (centres undefined)	NS3 helicase inh 42.8 | NS3 helicase cf inactive | DNA FID counter-2 inactive
O=c1nc(/C=C/c2cc([N+](=O)[O-])ccc2Cl)cc(C(F)(F)F)[nH]1	none
Oc1ccc(/C=N/Nc2cc(N3CCCC3)nc(N3CCCC3)n2)cc1O	NS3 helicase inh 56 | NS3 helicase cf inactive | DNA FID counter-2 inactive
O=C(Cc1cccc(NC(=O)C2CCCN(C(=O)C3CCCCC3)C2)c1)Nc1cccc(C(=O)N2CCCCC2)c1 (centres undefined)	none (no result: eIF4H inh, DNA FID counter-1, NS3 helicase inh, PABP polyA inh, core dimer inh)
O=C(N/N=C\C=C\c1ccco1)C1COc2ccccc2O1 (centres undefined)	NS3 helicase inh 44.4 | NS3 helicase cf inactive | DNA FID counter-2 inactive
O=C(C[n+]1cccc2ccccc21)c1ccc([N+](=O)[O-])cc1	none
Cc1nn(-c2ccccc2)c2nc(-c3ccco3)cc(C(=O)O)c12	eIF4H inh 88.2, NS3 helicase inh 42.4, PABP polyA inh 66.2 | NS3 helicase cf 66.6 | DNA FID counter-2 inactive
CCN(CC)S(=O)(=O)c1ccc(C(=O)NCC2CCCCC2)cc1	none
O=C(COc1ccc(-c2ccccc2)cc1)N/N=C/c1cc(O)ccc1Br	NS3 helicase inh 37 | NS3 helicase cf inactive | DNA FID counter-2 inactive
O=C(COC(=O)COc1ccc(Cl)cc1)Nc1cccnc1Cl	none (no result: eIF4H inh, DNA FID counter-1, NS3 helicase inh, PABP polyA inh, core dimer inh)
Cc1cccc(NC(=S)NC(=O)/C=C/c2ccco2)c1	none
CC1Cc2cc(S(=O)(=O)CCC(=O)NCc3ccco3)ccc2N1C(=O)C1CC1 (centres undefined)	none
COc1ccccc1CCNC(=O)CSc1ccc(-c2cccs2)nn1	NS3 helicase inh 44.5 | NS3 helicase cf inactive | DNA FID counter-2 inactive
COc1ccc(-n2c(Cc3cccn3C)nnc2SCC(=O)Nc2ccc3c(c2)OCCO3)cc1	none

Screening results: PubChem, several laboratories
